Here are results for four molecules from ChEMBL document CHEMBL4257540, “Structure-based virtual screening and ADME/T-based prediction analysis for the discovery of novel antifungal CYP51 inhibitors” (Medchemcomm, 2018).

SMILES strings stand for the structures. ≈ marks a conversion by molar mass, not a printed value.

One data set relates to Pichia kudriavzevii. Nature of the data set: Antifungal activity against Candida krusei ATCC 6258 by broth microdilution method. It is filed as functional. In outline: (§1)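 MIC per NCCLS broth microdilution. Fungi incubated at 35 °C and growth checked daily. Fluconazole served as positive control.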
Data set [1] addresses T1, Lanosterol 14-alpha demethylase (Candida albicans (strain SC5314 / ATCC MYA-2876) (Yeast), UniProt P10613). The data set can be described thus: Inhibition of CYP51 in Candida albicans SC5314 assessed as obtusifoliol content at 8 ug/ml after 16 hrs by GC/MS analysis relative to control. The conditions noted are these: candida albicans sc5314, 16 h. Set-up: scale not given: the % may be the effect or the level left.

For data set [2], the target named is T1, Lanosterol 14-alpha demethylase. The data set can be described thus: Inhibition of CYP51 in Candida albicans SC5314 assessed as unidentified sterol content at 8 ug/ml after 16 hrs by GC/MS analysis (reference value: 5.8%). The conditions noted are these: candida albicans sc5314, 16 h. Set-up: scale not given: the % may be the effect or the level left.
Data set [3] shares this target. Nature of the data set: Inhibition of CYP51 in Candida albicans SC5314 assessed as lanosterol content at 8 ug/ml after 16 hrs by GC/MS analysis (reference value: 3.9%). Set-up: scale not given: the % may be the effect or the level left. The conditions noted are these: candida albicans sc5314, 16 h.
In another data set the test system is Nakaseomyces glabratus. Nature of the data set: Antifungal activity against Candida glabrata ATCC 0001 by broth microdilution method. It is filed as functional. In outline: as §1
For orientation: In broth dilution the organism is exposed to a series of concentrations in liquid medium.

Data set [4] concerns the target T1, Lanosterol 14-alpha demethylase. The data set can be described thus: Inhibition of CYP51 in Candida albicans SC5314 assessed as ergosterol content at 8 ug/ml after 16 hrs by GC/MS analysis (reference value: 90.3%). Set-up: scale not given: the % may be the effect or the level left. The conditions noted are these: candida albicans sc5314, 16 h.
Data set [5] has as its system Candida albicans. Nature of the data set: Antifungal activity against Candida albicans ATCC 10231 by broth microdilution method. It counts as functional. In outline:
(§2)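 Broth microdilution MIC per NCCLS guidelines; strains from a Chinese medical fungus preservation centre and Shenyang Pharmaceutical University. Cultures kept at 35 °C with daily growth observation.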

In data set [6] the test system is Candida albicans. The data set can be described thus: Antifungal activity against fluconazole-resistant Candida albicans 103 by broth microdilution method. It counts as functional. In outline:
as §2

The test system of a further data set is Aspergillus fumigatus. Nature of the data set: Antifungal activity against Aspergillus fumigatus KM8001 by broth microdilution method. It is filed as functional. The essentials: as §1
Data set [7] deals with Candida albicans. The data set can be described thus: Antifungal activity against fluconazole-resistant Candida albicans 100 by broth microdilution method. It is filed as functional. The essentials: as §2
The next data set concerns Candida tropicalis. The data set can be described thus: Antifungal activity against Candida tropicalis ATCC 1369 by broth microdilution method. It counts as functional. In outline: as §1
Data set [8] has as its target T1, Lanosterol 14-alpha demethylase. The data set can be described thus: Inhibition of CYP51 in Candida albicans SC5314 assessed as eburicol content at 8 ug/ml after 16 hrs by GC/MS analysis relative to control. Set-up: scale not given: the % may be the effect or the level left. The conditions noted are these: candida albicans sc5314, 16 h.

The MIC is the lowest concentration found to suppress growth.

T1 sequence (P10613 whole entry): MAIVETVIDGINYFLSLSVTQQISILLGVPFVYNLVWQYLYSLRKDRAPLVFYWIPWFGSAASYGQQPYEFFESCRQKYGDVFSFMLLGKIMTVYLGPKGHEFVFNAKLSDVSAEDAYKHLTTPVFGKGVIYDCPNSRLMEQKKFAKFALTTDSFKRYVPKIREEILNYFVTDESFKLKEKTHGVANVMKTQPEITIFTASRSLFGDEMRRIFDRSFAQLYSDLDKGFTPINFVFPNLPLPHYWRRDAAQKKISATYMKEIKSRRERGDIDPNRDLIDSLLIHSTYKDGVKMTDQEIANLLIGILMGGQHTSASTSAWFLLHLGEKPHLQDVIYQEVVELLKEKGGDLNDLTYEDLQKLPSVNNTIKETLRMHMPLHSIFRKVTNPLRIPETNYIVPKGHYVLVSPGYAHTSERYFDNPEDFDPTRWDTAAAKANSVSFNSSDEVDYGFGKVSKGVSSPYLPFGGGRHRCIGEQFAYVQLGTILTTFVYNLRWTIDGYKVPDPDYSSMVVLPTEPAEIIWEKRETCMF

Consider `OC(Cn1cncn1)(Cn1cncn1)c1ccc(F)cc1F` [FLUCONAZOLE], for which the MIC in the data set on Pichia kudriavzevii is 2 µg/mL (≈ 6.53 µM); with Nakaseomyces glabratus it was 2 µg/mL (≈ 6.53 µM); in the data set with Candida albicans [5], 4 µg/mL (≈ 13.1 µM); in the data set on Candida albicans [6], more than 64 µg/mL; with Aspergillus fumigatus it was 32 µg/mL (≈ 104 µM); against Candida albicans [7], more than 64 µg/mL. In addition, the MIC against Candida tropicalis was determined as 2 µg/mL (≈ 6.53 µM). In addition, the Activity in data set [1] is 6.3%; in [2], 4.1%; in data set [3] it was 19.9%; in [4], 2.5%; in [8], 67.2%.

Consider `Nc1c(/C=N/NC(=O)c2ccncc2)ccc2c1C(=O)c1ccccc1C2=O`, for which the minimum inhibitory concentration (MIC) with Pichia kudriavzevii turned out to be 4 µg/mL (≈ 10.8 µM); in the data set with Nakaseomyces glabratus, 8 µg/mL (≈ 21.6 µM); in the data set with Candida albicans [5], 8 µg/mL (≈ 21.6 µM); against Candida albicans [6] it was 16 µg/mL (≈ 43.2 µM); in the data set on Aspergillus fumigatus, 16 µg/mL (≈ 43.2 µM); against Candida albicans [7] it was 8 µg/mL (≈ 21.6 µM). For the same molecule, 2 µg/mL (≈ 5.4 µM) was the least that counted as inhibitory in the data set on Candida tropicalis (MIC). For the same molecule, the Activity in [1] worked out at 7.4%; in data set [2], 4.3%; in data set [3], 20.3%; in data set [4] it was 4.6%; in data set [8], 63.4%.

In the case of `O=C(NCCc1ccncc1)c1cnc2c(F)cccc2c1O`, the MIC in the data set with Pichia kudriavzevii worked out at 8 µg/mL (≈ 25.7 µM); in the data set on Nakaseomyces glabratus, 4 µg/mL (≈ 12.8 µM); with Candida albicans [5], 8 µg/mL (≈ 25.7 µM); in the data set on Candida albicans [6], 16 µg/mL (≈ 51.4 µM); with Aspergillus fumigatus, 16 µg/mL (≈ 51.4 µM); with Candida albicans [7] it was 8 µg/mL (≈ 25.7 µM). This molecule also had an MIC in the data set with Candida tropicalis of 16 µg/mL (≈ 51.4 µM). In addition, the Activity is 8.2% in data set [1]; 4.9% in data set [2]; 23.1% in data set [3]; 9.1% in data set [4]; 54.7% in [8].

On to `COc1cccc(NC(=S)N(CCN(C)C)[C@@H](C)c2ccncc2)c1`, for which the MIC was found to be 4 µg/mL (≈ 11.2 µM) in the data set on Pichia kudriavzevii; 2 µg/mL (≈ 5.58 µM) against Nakaseomyces glabratus; 4 µg/mL (≈ 11.2 µM) in the data set with Candida albicans [5]; 4 µg/mL (≈ 11.2 µM) with Candida albicans [6]; 8 µg/mL (≈ 22.3 µM) in the data set with Aspergillus fumigatus; 8 µg/mL (≈ 22.3 µM) against Candida albicans [7]. The minimum inhibitory concentration (MIC) in the data set on Candida tropicalis amounted to 4 µg/mL (≈ 11.2 µM). Besides, the Activity turned out to be 7.1% in data set [1]; 5.7% in data set [2]; 22.4% in [3]; 5.8% in data set [4]; 59% in [8].
